pIC50: −log10 of the molar value.
How the values were obtained:
[1] = Inhibitory activity against human aminopeptidase P
[2] = biological target: Dipeptidyl peptidase 4 (Homo sapiens, UniProt P27487); assay: Inhibitory activity against human recombinant Dipeptidylpeptidase IV
Procedure, shortened: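 Human recombinant enzyme run in a fluorometric assay with Gly-Pro-AMC as substrate. Cleavage releases fluorescent 7-amino-4-methylcoumarin, which is read to give IC50 values.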

[3] = biological target: T1, Prolyl endopeptidase (Homo sapiens, UniProt P48147); assay: Inhibitory activity against human prolylendopeptidase
T1 sequence (P48147 whole entry): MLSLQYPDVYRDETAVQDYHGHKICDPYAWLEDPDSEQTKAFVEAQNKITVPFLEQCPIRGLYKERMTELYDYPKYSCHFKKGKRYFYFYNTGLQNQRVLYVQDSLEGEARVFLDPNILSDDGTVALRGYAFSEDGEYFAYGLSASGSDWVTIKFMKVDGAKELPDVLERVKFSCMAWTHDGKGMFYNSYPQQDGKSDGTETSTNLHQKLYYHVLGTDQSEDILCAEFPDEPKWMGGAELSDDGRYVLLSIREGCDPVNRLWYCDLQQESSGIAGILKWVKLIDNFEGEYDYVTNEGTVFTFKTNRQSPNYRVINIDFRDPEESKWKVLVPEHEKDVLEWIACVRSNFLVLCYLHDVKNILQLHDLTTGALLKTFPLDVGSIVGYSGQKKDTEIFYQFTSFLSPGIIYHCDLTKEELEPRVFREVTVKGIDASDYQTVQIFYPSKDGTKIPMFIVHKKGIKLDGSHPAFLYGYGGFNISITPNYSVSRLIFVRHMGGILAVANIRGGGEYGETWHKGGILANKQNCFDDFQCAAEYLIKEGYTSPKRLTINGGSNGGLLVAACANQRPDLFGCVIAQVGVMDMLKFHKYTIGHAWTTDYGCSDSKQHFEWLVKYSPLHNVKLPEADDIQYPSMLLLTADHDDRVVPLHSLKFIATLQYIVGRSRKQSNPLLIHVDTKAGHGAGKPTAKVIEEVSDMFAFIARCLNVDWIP

[4] = biological target: Dipeptidyl peptidase 2 (Homo sapiens, UniProt Q9UHL4); assay: Inhibitory activity against human quiescent cell proline dipeptidase
[5] = biological target: T1, Prolyl endopeptidase; assay: Inhibitory activity against human prolyl endopeptidase

Sequence of Dipeptidyl peptidase 4 (P27487 whole entry): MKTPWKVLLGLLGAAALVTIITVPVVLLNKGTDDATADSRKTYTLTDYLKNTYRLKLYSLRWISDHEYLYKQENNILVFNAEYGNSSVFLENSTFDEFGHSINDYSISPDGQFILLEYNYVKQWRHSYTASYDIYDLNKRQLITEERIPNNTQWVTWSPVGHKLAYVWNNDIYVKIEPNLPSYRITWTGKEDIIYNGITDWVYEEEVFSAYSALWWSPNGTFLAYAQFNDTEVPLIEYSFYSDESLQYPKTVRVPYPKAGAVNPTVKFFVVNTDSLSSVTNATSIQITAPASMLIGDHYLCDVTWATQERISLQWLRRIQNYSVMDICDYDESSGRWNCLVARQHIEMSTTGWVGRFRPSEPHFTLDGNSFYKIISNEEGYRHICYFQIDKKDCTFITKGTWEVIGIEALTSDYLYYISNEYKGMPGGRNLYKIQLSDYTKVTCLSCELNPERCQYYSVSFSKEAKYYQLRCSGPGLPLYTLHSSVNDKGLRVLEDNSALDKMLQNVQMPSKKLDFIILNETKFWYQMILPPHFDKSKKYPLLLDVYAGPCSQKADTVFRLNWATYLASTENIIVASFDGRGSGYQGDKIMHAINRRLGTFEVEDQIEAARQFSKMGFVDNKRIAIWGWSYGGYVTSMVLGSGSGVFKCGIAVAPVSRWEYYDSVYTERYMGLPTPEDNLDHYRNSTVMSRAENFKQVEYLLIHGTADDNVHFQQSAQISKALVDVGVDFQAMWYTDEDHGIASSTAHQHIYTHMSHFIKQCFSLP

SMILES | pIC50 [1] | pIC50 [2] | pIC50 [3] | pIC50 [4] | pIC50 [5]
COc1ccc(NC(=O)O[C@H]2CCC[C@H]([C@H](N)C(=O)N3CCCC3)C2)cc1 | < 4.00 | 6.32 | < 4.00 | 6.11 | –
CS(=O)(=O)c1ccc(S(=O)(=O)N[C@H]2CC[C@H]([C@H](N)C(=O)N3CCCC3)C2)cc1 | < 4.00 | 6.89 | < 4.00 | 4.72 | –
N[C@H](C(=O)N1CCCC1)[C@H]1CC[C@@H](NS(=O)(=O)c2ccc(OC(F)(F)F)cc2)C1 | < 4.00 | 6.26 | < 4.00 | 6.12 | –
N[C@H](C(=O)N1CCCC1)[C@H]1CCC[C@@H](OC(=O)Nc2ccc(I)cc2)C1 | < 4.00 | 6.96 | 4.57 | 6.38 | –
N[C@H](C(=O)N1CCCC1)[C@@H]1CC[C@@H](NS(=O)(=O)c2ccc(OC(F)(F)F)cc2)C1 | < 4.00 | 6.77 | < 4.00 | 5.77 | –
N[C@H](C(=O)N1CCCC1)[C@H]1CCC[C@H](O)C1 | < 4.00 | 6.54 | < 4.00 | 4.40 | –
N[C@H](C(=O)N1CCSC1)[C@H]1CC[C@H](NC(=O)c2cccc3ccccc23)C1 | < 4.00 | 7.33 | 5.85 | 6.62 | –
CS(=O)(=O)NCCS(=O)(=O)N[C@@H]1CC[C@@H]([C@H](N)C(=O)N2CCCC2)C1 | < 4.00 | 7.15 | – | 4.68 | < 4.00
CS(=O)(=O)NCCS(=O)(=O)N[C@H]1CC[C@H]([C@H](N)C(=O)N2CCCC2)C1 | < 4.00 | 7.02 | < 4.00 | 5.70 | –
N[C@H](C(=O)N1CCCC1)[C@H]1CC[C@H](O)C1 | < 4.00 | 6.08 | < 4.00 | 4.34 | –
COc1ccc(NC(=O)O[C@@H]2CC[C@H]([C@H](N)C(=O)N3CCCC3)C2)cc1 | < 4.00 | 5.96 | – | 6.20 | –
N[C@H](C(=O)N1CCCC1)[C@H]1CC[C@@H](O)C1 | < 4.00 | 5.34 | – | 4.30 | < 4.00
N[C@H](C(=O)N1CCCC1)[C@H]1CC[C@@H](OC(=O)Nc2ccccc2-c2ccccc2)C1 | < 4.00 | 5.41 | – | 6.06 | –
CS(=O)(=O)c1ccc(S(=O)(=O)N[C@@H]2CC[C@@H]([C@H](N)C(=O)N3CCCC3)C2)cc1 | < 4.00 | 7.89 | < 4.00 | 5.80 | –
COc1ccc(NC(=O)O[C@@H]2CC[C@H]([C@H](N)C(=O)N3CCSC3)C2)cc1 | < 4.00 | 6.62 | – | 7.37 | –
N[C@@H](C(=O)N1CCSC1)[C@H]1CC[C@@H](OC(=O)Nc2cccc(F)c2)C1 | < 4.00 | 5.92 | < 4.00 | 6.27 | –
COc1ccc(NC(=O)O[C@@H]2CCC[C@H]([C@H](N)C(=O)N3CCSC3)C2)cc1 | < 4.00 | 7.08 | – | 6.66 | –
N[C@H](C(=O)N1CCSC1)[C@H]1CC[C@@H](OC(=O)Nc2cccc(F)c2)C1 | < 4.00 | 6.68 | < 4.00 | 7.12 | –

Second part, the molecule after the results:

pIC50 [1] | pIC50 [2] | pIC50 [3] | pIC50 [4] | pIC50 [5] | SMILES
< 4.00 | 7.37 | 5.68 | 7.59 | – | N[C@H](C(=O)N1CCSC1)[C@H]1CC[C@H](NC(=O)Nc2cccc3ccccc23)C1
< 4.00 | 6.48 | < 4.00 | 6.96 | – | N[C@H](C(=O)N1CCCC1)[C@H]1CCC[C@H](OC(=O)Nc2ccc(I)cc2)C1
< 4.00 | 6.82 | < 4.00 | 6.00 | – | CS(=O)(=O)c1ccccc1S(=O)(=O)N[C@H]1CC[C@H]([C@H](N)C(=O)N2CCCC2)C1
< 4.00 | 6.18 | – | 6.80 | – | N[C@H](C(=O)N1CCCC1)[C@H]1CC[C@@H](OC(=O)Nc2ccc(I)cc2)C1
< 4.00 | 6.96 | – | 7.28 | – | CN(C)S(=O)(=O)c1ccc(S(=O)(=O)N[C@H]2CC[C@H]([C@H](N)C(=O)N3CCCC3)C2)cc1
< 4.00 | 6.60 | – | 5.51 | – | N[C@H](C(=O)N1CCCC1)[C@@H]1CC[C@H](NS(=O)(=O)c2ccc(S(N)(=O)=O)cc2)C1
< 4.00 | 6.74 | < 4.00 | 5.60 | – | COc1ccc(NC(=O)O[C@@H]2CCC[C@H]([C@H](N)C(=O)N3CCCC3)C2)cc1
< 4.00 | 5.77 | – | 6.96 | – | N[C@@H](C(=O)N1CCSC1)[C@H]1CC[C@@H](OC(=O)Nc2cccc3ccccc23)C1
< 4.00 | 6.38 | < 4.00 | 5.40 | – | CS(=O)(=O)c1ccc(S(=O)(=O)N[C@H]2CC[C@@H]([C@H](N)C(=O)N3CCCC3)C2)cc1
